Assay results published in ChEMBL document CHEMBL1129397, “Synthesis and biological activity of aromatic amino acid phosphoramidates of 5-fluoro-2'-deoxyuridine and 1-beta-arabinofuranosylcytosine: evidence of phosphoramidase activity” (J Med Chem, 1996).

Assays:
[1] = molecular target: T1, Thymidylate synthase (Mus musculus, UniProt P07607); experiment: Inhibition of cellular thymidylate synthase activity of mouse fibroblast (L929 TK-) in intact cells.; type: cell-based
[2] = molecular target: T1, Thymidylate synthase; experiment: Inhibition of cellular thymidylate synthase activity of murine leukemia cell line (L1210) in intact cells.; type: cell-based
[3] = molecular target: T1, Thymidylate synthase; experiment: Inhibition of cellular thymidylate synthase activity of murine leukemia cell line (L1210) in permeabilised cells.; type: cell-based
[4] = system: CEM-TK(-) (Homo sapiens); experiment: In vitro cytotoxicity of compounds were determined on human leukemia cells (CEM-TK-).
[5] = system: L929 TK- (Mus musculus); experiment: In vitro cytotoxicity of compounds were determined on murine fibroblast cell line (L929 TK-) in.
[6] = system: L1210; experiment: In vitro cytotoxicity of compounds were determined on murine leukemia cell line (L1210).; type: functional, cell-based; settings: Mus musculus
How it was run: (§1)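 Cells were cultured with or without compound for 48 h at 37 °C in a 5% CO2–95% air atmosphere. Portions were then counted for proliferation and viability by trypan blue dye exclusion. IC50 was taken from the remaining viable cell number.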

[7] = system: CCRF-CEM; experiment: In vitro cytotoxicity of compounds were determined on Inhibition of human leukemia cell line(CCRF-CEM).; type: functional, cell-based
How it was run: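 CCRF-CEM cells, or a CEM-TK⁻ variant with less than 1% of wild-type thymidine kinase activity, were grown in RPMI 1640 with 20% heat-inactivated FBS, penicillin, streptomycin and 0.5% human IL-2. Cells were cultured with or without compound for 48 h at 37 °C in 5% CO2. Proliferation and viability were then counted by trypan blue dye exclusion.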

[8] = molecular target: T1, Thymidylate synthase; experiment: Inhibition of cellular thymidylate synthase activity of mouse fibroblast (L929 TK-) in permeabilised cells; type: cell-based
[9] = system: CEM-TK(-); experiment: In vitro cytotoxicity of compounds were determined on Inhibition of human leukemia cell line (CEM-TK)
[10] = system: L929; experiment: In vitro cytotoxicity of compounds were determined on mouse fibroblast (L929 TK-).; type: functional, cell-based; how it was run: as §1
[11] = molecular target: T1, Thymidylate synthase; experiment: Inhibition of cellular thymidylate synthase activity of mouse fibroblast (L929 TK-) in permeabilised cells.; type: cell-based
How it was run: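 L929 TK⁻ cells were permeabilized with high-molecular-weight dextran sulfate. Intracellular thymidylate synthase activity was then measured in situ by tritium release, and IC50 values were determined.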

T1 sequence (P07607 whole entry): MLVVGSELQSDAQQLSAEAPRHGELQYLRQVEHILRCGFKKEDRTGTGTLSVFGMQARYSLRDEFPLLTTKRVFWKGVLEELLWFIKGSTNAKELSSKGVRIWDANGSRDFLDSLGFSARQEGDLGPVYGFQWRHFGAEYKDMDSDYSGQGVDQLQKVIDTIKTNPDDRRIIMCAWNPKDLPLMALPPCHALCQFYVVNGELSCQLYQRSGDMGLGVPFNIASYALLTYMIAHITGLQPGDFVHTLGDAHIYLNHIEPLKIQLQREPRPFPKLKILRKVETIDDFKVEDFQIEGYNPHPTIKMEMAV

Compound	IC50 [1]	IC50 [2]	IC50 [3]	IC50 [4]	IC50 [5]	IC50 [6]	IC50 [7]	IC50 [8]	IC50 [9]	IC50 [10]	IC50 [11]
COC(=O)[C@@H](NP(=O)(O)OC[C@H]1O[C@@H](n2cc(F)c(=O)[nH]c2=O)C[C@@H]1O)C1C=Nc2ccccc21 (some centres undefined)	0.67 µM	12 µM	2.3 µM	58.1 µM	240 µM	400 nM	320 nM	> 1000 µM	–	–	–
Nc1ccn([C@@H]2O[C@H](COP(=O)(O)O)[C@@H](O)[C@H]2O)c(=O)n1	–	–	–	–	–	–	100 nM	–	–	–	–
COC(=O)[C@H](Cc1ccccc1)NP(=O)(O)OCC1OC(n2cc(F)c(=O)[nH]c2=O)CC1O (some centres undefined)	> 1000 µM	21 µM	5 µM	–	–	410 nM	320 nM	1.1 µM	86.5 µM	200 µM	–
O=c1[nH]c(=O)n([C@H]2C[C@H](O)[C@@H](COP(=O)(O)O)O2)cc1F [5-FLUORODEOXYURIDYLATE]	–	–	–	–	–	15 nM	5.5 nM	–	–	6.8 µM	–
Nc1ccn([C@@H]2O[C@H](CO)[C@@H](O)[C@@H]2O)c(=O)n1 [CYTARABINE]	–	–	–	–	–	–	90 nM	–	–	–	–
O=c1[nH]c(=O)n([C@H]2C[C@H](O)[C@@H](CO)O2)cc1F [FLOXURIDINE]	7.3 µM	0.043 µM	59 µM	–	–	12 nM	2 nM	–	66.3 µM	7.7 µM	11 µM
